# Compound activity as filed in PubChem BioAssay.
# Shown are actives, neighbours in structure and some others; about 2.2% of the full set was active somewhere.
# Runt-CBFb FRET: blocks binding of human RUNX1 Runt domain to CBFb; Cerulean-Runt/Venus-CBFb FRET ratio 530/480, 1 h; inhibition, % at 20 µM; 220,000 compounds, 0.46% hits;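 active = inhibition over about 50% at 20 µM in the single-dose screen, limit read from the data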;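 also: 0% = DMSO wells and 100% = excess unlabeled CBFb competitor control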
#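 test system = Cerulean-tagged RUNX1 Runt domain (FRET donor) fusion protein | reagent = Venus-CBFb binding partner, 100 nM | incubation = protein complex preformed 1 h, compound exposure 1 h, room temperature, dark | detection = FRET fluorescence | read-out basis = loss of energy transfer signal | controls = 5 µM unlabeled CBFb as full-inhibition high control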
# RanGTP-Imp inh: inhibitors of RanGTP-importin-beta interaction, primary screen, biochemical, FRET, CFP-Ran, YFP-importin-beta, homogeneous; 300,000 compounds, 1.1% hits; cell-free CFP-Ran/YFP-importin-beta FRET ratio; inhibition, % (no concentration beside the values);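 active = more than half of the replicate wells show a fall in the fluorescence ratio signal beyond about 16%, limit read from the data, passing the limit was not always enough; inconclusive = exactly half of the replicate wells pass the set limit; inactive = fewer than half of replicates pass the limit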;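 also: 0% = DMSO wells and 100% = Ran loaded with GDP instead of GTP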
# eIF4E 4G PPI: eIF4E/eIF4G interaction inhibition in translation initiation | P63073+Q04637 | TR-FRET eIF4E-eIF4GI(517-606) binding, 2 h | inhibition, % at 21.7 µM | 220,000 compounds, 0.37% hits;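 active = inhibition above about 30%, limit read from the data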;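 also: 0% = full FRET control wells and 100% = background wells lacking eIF4GI fragment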
# Runt-SMMHC FRET: Runt domain-CBFb-SMMHC interaction inhibition | Q01196+Q13951 | Cerulean-Runt/Venus-CBFb-SMMHC FRET ratio 530/480, 1 h | inhibition, % at 20 µM | 220,000 compounds, 0.74% hits | AID 1434;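 active = mean inhibition across duplicate retests at 20 µM reaching about 50%, limit read from the data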;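 also: 0% = DMSO wells and 100% = wells with excess untagged CBFb-SMMHC; inhibitors lower the FRET ratio by blocking Runt binding to CBFb-SMMHC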
# Hck Nef HTS: human Hck-Nef kinase inhibition | Recombinant Hck-YEEI plus Nef, Z-Lyte FRET kinase assay | inhibition, % at 20 µM | 220,000 compounds, 0.68% hits;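 active = Hck-Nef kinase inhibition above about 50%, limit read from the data; inactive = inhibition below that limit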;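 also: 0% = DMSO with Hck plus Nef and 100% = Hck alone without Nef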
# PERK inhibitor: human PERK inhibition, primary cell-based screen | AID 1416 | inhibition, % at 5.6 µM | 220,000 compounds, 0.17% hits | CHO PERK-DD fusion, SEAP luminescence translation reporter;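 active = inhibition above the mean inhibition of all tested compounds plus 3 SD, set separately per screening campaign, cut at about 2.9% in these data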;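 also: PERK kinase domain activated by AP20187 dimerizer at 100 nM; 0% = DMSO with dimerizer and 100% = rapamycin at 8.4 µM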
# RUNX1 CBFb TR: Runt-CBFb binding inhibition | TR-FRET RUNX1 Runt domain-CBFb binding | shares compounds with Runt-CBFb FRET | 480 compounds, 20% hits | inhibition, % at 20 µM; in the data active = inhibition above about 40%
# * marks the source's active call; other numbers are inactive results; u = inconclusive; x = not tested or not shown.
SMILES,Runt-CBFb FRET,RanGTP-Imp inh,eIF4E 4G PPI,Runt-SMMHC FRET,Hck Nef HTS,PERK inhibitor,RUNX1 CBFb TR
S=c1[nH]nc(-c2cc3c(s2)-c2ccccc2CC3)o1,57*,17*,9,70*,29,0,17
CC(C)(C)c1cc(C(=S)N2CCN(CCO)CC2)cc(C(C)(C)C)c1O,52*,u,2,47,2,-1,9
O=C(CCNC(=O)Cn1ccc2ccccc2c1=O)NCCCN1CCN(c2ccc(F)cc2)CC1,x,2,-7,-3,0,0,x
Cc1cccc(C2NC(=O)c3c(sc(C)c3C)N2)c1O (stereo not drawn),51*,-2,-3,4,2,0,-17
Clc1ccc(CSc2ccc(-c3ccco3)nn2)cc1,56*,1,-1,56,19,0,52*
CC1(C)CC(=O)C2=C(C1)OC(N)=C(C#N)C2c1cc2c(cc1[N+](=O)[O-])OCO2 (stereo not drawn),-12,-18,1,-26,6,1,x
CCC(CC)NC(=O)Nc1ccccc1C,-2,0,-3,1,5,1,x
O=C(CNC(=S)N(Cc1ccccc1F)C1CCCCC1)NCC1CCCO1 (stereo not drawn),1,1,-1,-2,18,0,x
O=C1OC(c2ccccc2)=N/C1=C\C=C\c1ccccc1[N+](=O)[O-],74*,2,5,67,4,0,32
Cc1ccc(CSc2ccc(-c3ccco3)nn2)cc1,56*,0,-2,51,2,1,36
OCCN1CCN(C(=S)c2ccc(Cl)cc2)CC1,53*,6,2,40,6,1,11
O=C(CCNS(=O)(=O)c1ccccc1)NNC(=O)c1csc(N2CCOCC2)n1,x,-2,x,x,x,x,x
CN1CCc2c(sc(/N=C/c3c[nH]c4ccccc34)c2C(N)=O)C1,53*,46*,8,14,15,-1,-42
Cc1ccc(Cn2cnc3ccccc32)cc1,54*,0,-6,-2,-2,0,-13
S=C1Cc2ccccc2N1,51*,0,-7,10,-17,0,4
Cc1ccc(C)c(S(=O)(=O)N2CCN(CC(=O)Nc3ccc4c(c3)CCC4)CC2)c1,-2,1,-2,0,-69,0,x
Cc1ccc(S(=O)(=O)NC(C(=O)Oc2cc3oc(=O)cc(C)c3cc2Cl)C(C)C)cc1 (stereo not drawn),61*,u,1,115*,100*,0,53*
Cc1ccccc1Oc1nc2ccccn2c(=O)c1/C=C(\C#N)C(=O)Nc1c(C)n(C)n(-c2ccccc2)c1=O,5,2,4,16,4,2,x
CCOc1ccc(C(=O)OCc2nnc(-c3cccs3)o2)cc1OC,0,3,-7,-2,1,0,x
Cc1cc(C)c2c(n1)sc1c(-c3ccccc3)c(C#N)c(N)nc12,60*,82*,10,83*,15,1,2
Cc1coc2cc3oc(=O)c(Cc4ccccc4)c(C)c3cc12,8,7,3,13,2,0,x
COc1cc(N2C(=O)C=CC2=O)c(OC)cc1Cl,64*,u,3,70*,-157,1,11
COc1ccc(C(=O)N2CCN(Cc3ccccc3C(F)(F)F)CC2)cc1,x,-3,x,x,x,x,x
CN1CCC(N(C)S(=O)(=O)c2ccc(C(C)(C)C)cc2)CC1,x,3,x,x,x,x,x
CCc1cc(=O)oc2cc3occ(C)c3cc12,0,0,19,1,8,1,x
COc1cc(/C=C(\C#N)C(=O)NC(C)C)ccc1OCc1ccc(C(=O)O)cc1,-2,-3,0,3,33,0,x
CC1(C)CC(=O)C2=C(C1)Nc1[nH]c(=S)[nH]c(=O)c1C2c1ccccc1 (stereo not drawn),50*,4,16,59*,0,0,12
O=C(O[C@@H]1OC2COC(=O)c3cc(O)c(O)c(O)c3-c3c(cc(O)c(O)c3O)C(=O)O[C@@H]([C@H]1O)[C@@H]2O)c1cc(O)c(O)c(O)c1,57*,6,22,42,38,2,67*
CNS(=O)(=O)c1ccc2nc(NC(=O)c3ccc(N4C(=O)CCC4=O)cc3)sc2c1,55*,1,-1,60,21,1,12
